{"source": "ChEMBL document CHEMBL1629691", "about": "“Intrapulmonary pharmacokinetics and pharmacodynamics of micafungin in adult lung transplant patients” (Antimicrob Agents Chemother, 2010)", "key": {"[1]": {"system": "Homo sapiens", "assay": "Hepatotoxicity in lung transplant recipient invasive aspergillosis patient assessed as serum creatinine level at 150 mg, iv QD for 4 consecutive days measured post last dose", "format": "toxicity, organism-based", "settings": "in vivo", "method_in_brief": "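Serum creatinine, AST, ALT and total bilirubin were recorded from routine clinical laboratory tests before enrolment and again after BAL, at a mean of 10.7 days after infusion.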"}, "[2]": {"assay": "Tmax in lung transplant recipient invasive aspergillosis patient plasma at 150 mg, iv QD for 4 consecutive days by HPLC", "format": "ADME, organism-based", "settings": "human", "method_in_brief": "(§1)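 150-mg IV dose; BAL at 3, 5, 8, 18 or 24 h after the dose, about 4 subjects per time group. Plasma, ELF and alveolar cell drug was measured by reversed-phase HPLC with UV detection. Values were averaged per time point. Cmax is the highest mean over the five groups; Tmax is the mean dose-to-BAL time of that group.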"}, "[3]": {"assay": "Drug level in epithelial lining fluid of lung transplant recipient invasive aspergillosis patient at 150 mg, iv QD for 4 consecutive days measured after 24 hrs post last dose by HPLC", "format": "ADME, organism-based", "settings": "human, read-out: Drug uptake", "method_in_brief": "(§2)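 150-mg IV micafungin, then bronchoscopy with BAL (20-ml saline aliquots) at the stated time after the dose. Blood was drawn in heparin at the same time. The BAL fluid was spun at 400 × g for 5 min at 4°C; supernatant and cell pellet were frozen at −80°C. Micafungin was measured by solid-phase extraction and C8 HPLC with UV detection at 271.5 nm, using anidulafungin as internal standard.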"}, "[4]": {"assay": "Drug level in alveolar cells of lung transplant recipient invasive aspergillosis patient at 150 mg, iv QD for 4 consecutive days measured after 3 hrs post last dose by HPLC", "format": "ADME, organism-based, Pneumocyte", "settings": "human, read-out: Drug uptake", "method_in_brief": "as §2"}, "[5]": {"assay": "Drug level in lung transplant recipient invasive aspergillosis patient epithelial lining fluid at 150 mg, iv QD for 4 consecutive days measured after 18 hrs post last dose by HPLC", "format": "ADME, organism-based", "settings": "human, read-out: Drug uptake", "method_in_brief": "as §2"}, "[6]": {"assay": "Drug level in lung transplant recipient invasive aspergillosis patient plasma at 150 mg, iv QD for 4 consecutive days measured after 5 hrs post last dose by HPLC", "format": "ADME, organism-based", "settings": "human, read-out: Drug uptake", "method_in_brief": "as §2"}, "[7]": {"assay": "Cmax in lung transplant recipient invasive aspergillosis patient plasma at 150 mg, iv QD for 4 consecutive days by HPLC", "format": "ADME, organism-based", "set-up": "dose 150 mg, route intravenous", "settings": "human", "method_in_brief": "as §1"}, "[8]": {"assay": "Elimination half life in lung transplant recipient invasive aspergillosis patient at 150 mg, iv QD for 4 consecutive days by HPLC", "format": "ADME, organism-based", "settings": "human, in vivo, read-out: beta t1/2 (converted)", "method_in_brief": "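Plasma micafungin was measured by HPLC after a 150-mg IV dose in lung transplant recipients. The terminal-phase half-life was derived by model-independent (noncompartmental) analysis of plasma concentrations.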"}, "[9]": {"assay": "Ratio of Cmax in lung transplant recipient invasive aspergillosis patient epithelial lining fluid to MIC90 for Aspergillus fumigatus", "format": "functional"}, "[10]": {"assay": "Clearance in lung transplant recipient invasive aspergillosis patient at 150 mg, iv QD for 4 consecutive days by HPLC", "format": "ADME, organism-based", "settings": "human, in vivo"}, "[11]": {"assay": "Ratio of drug level in epithelial lining fluid to plasma in lung transplant recipient invasive aspergillosis patient at 150 mg, iv QD for 4 consecutive days measured after 18 hrs post last dose", "format": "ADME, organism-based", "settings": "human"}, "[12]": {"assay": "Drug level in lung transplant recipient invasive aspergillosis patient plasma at 150 mg, iv measured after 5 hrs post last dose by HPLC", "settings": "human, read-out: Drug uptake"}, "[13]": {"assay": "Volume of distribution in lung transplant recipient invasive aspergillosis patient at 150 mg, iv QD for 4 consecutive days by HPLC", "format": "ADME, organism-based", "settings": "human, in vivo"}, "[14]": {"assay": "Ratio of drug level in epithelial lining fluid to plasma in lung transplant recipient invasive aspergillosis patient at 150 mg, iv QD for 4 consecutive days measured after 24 hrs post last dose", "format": "ADME, organism-based", "settings": "human"}, "[15]": {"assay": "AUC (0 to 24 hrs) in alveolar cell of lung transplant recipient invasive aspergillosis patient plasma at 150 mg, iv administered as single dose", "format": "ADME, organism-based, Pneumocyte", "set-up": "time < 24 hr, dose 150 mg, route intravenous", "settings": "human, alveolar cells", "method_in_brief": "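Single 150-mg IV dose in adult lung transplant recipients. Plasma, ELF (epithelial lining fluid) and alveolar cell concentrations were measured by HPLC at the time of bronchoscopy. AUC0-24 came from a population model: a linear four-compartment model fit to all compartments, with the plasma two-compartment model used for the plasma profile.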"}, "[16]": {"assay": "Drug level in lung transplant recipient invasive aspergillosis patient plasma at 150 mg, iv QD for 4 consecutive days measured after 24 hrs post last dose by HPLC", "format": "ADME, organism-based", "settings": "human, read-out: Drug uptake", "method_in_brief": "as §2"}, "[17]": {"assay": "Drug level in alveolar cells of lung transplant recipient invasive aspergillosis patient at 150 mg, iv QD for 4 consecutive days measured after 24 hrs post last dose by HPLC", "format": "ADME, organism-based, Pneumocyte", "settings": "human, read-out: Drug uptake", "method_in_brief": "as §2"}, "[18]": {"assay": "Ratio of AUC (0 to 24 hrs) in lung transplant recipient invasive aspergillosis patient epithelial lining fluid to MIC90 for Aspergillus fumigatus", "format": "functional"}, "[19]": {"assay": "Drug level in alveolar cells of lung transplant recipient invasive aspergillosis patient at 150 mg, iv QD for 4 consecutive days measured after 8 hrs post last dose by HPLC", "format": "ADME, organism-based, Pneumocyte", "settings": "human, read-out: Drug uptake", "method_in_brief": "as §2"}, "[20]": {"assay": "Ratio of AUC (0 to 24 hrs) in lung transplant recipient invasive aspergillosis patient plasma to MIC90 for Aspergillus fumigatus", "format": "functional"}, "[21]": {"assay": "Tmax in epithelial lining fluid of lung transplant recipient invasive aspergillosis patient at 150 mg, iv QD for 4 consecutive days by HPLC", "format": "ADME, organism-based", "settings": "human", "method_in_brief": "as §1"}, "[22]": {"assay": "Ratio of fCmax in lung transplant recipient invasive aspergillosis patient plasma to MIC90 for Aspergillus fumigatus", "format": "functional"}, "[23]": {"assay": "Drug level in epithelial lining fluid of lung transplant recipient invasive aspergillosis patient at 150 mg, iv QD for 4 consecutive days measured after 5 hrs post last dose by HPLC", "format": "ADME, organism-based", "settings": "human, read-out: Drug uptake", "method_in_brief": "as §2"}, "[24]": {"assay": "Ratio of AUC (0 to 24 hrs) in lung transplant recipient invasive aspergillosis patient alveolar cell to MIC90 for Aspergillus fumigatus", "format": "functional, Pneumocyte"}, "[25]": {"assay": "Ratio of drug level in alveolar cell to plasma of lung transplant recipient invasive aspergillosis patient at 150 mg, iv single dose measured after 5 hrs post dose", "settings": "human, alveolar cells / plasma"}, "[26]": {"assay": "Ratio of drug level in epithelial lining fluid to plasma in lung transplant recipient invasive aspergillosis patient at 150 mg, iv QD for 4 consecutive days measured after 8 hrs post last dose", "format": "ADME, organism-based", "settings": "human"}}, "note": "Numbered stars: 1 amine (or outer) side, 2 acyl side, 3 side chain; on linkers, the order of the positions; unused ones are H or OH. Bridge positions count the residues as written; N and C are the ends. Square brackets hold non-standard residues; d marks the D form. Peptide text beside a SMILES is read from it. * marks the point of attachment. hTyr(3S-OH,4S-OH,3'-OSO3H) = N[C@H](C(=O)O)[C@H](O)[C@@H](O)c1ccc(O)c(OS(=O)(=O)O)c1; Orn(4R-OH,5R-OH) = O=C([C@H](C[C@@H](O)[C@@H](O)N[*:3])N[*:1])[*:2]; Pro(3S-OH,4S-Me) = C[C@H]1CN[C@H](C(=O)O)[C@H]1O; X1 = CCCCCOc1ccc(-c2cc(-c3ccc(C(=O)*)cc3)no2)cc1; Gln(3R-OH) = NC(=O)C[C@@H](O)[C@H](N)C(=O)O; Hyp = O=C(O)[C@@H]1C[C@@H](O)CN1"}
{"smiles": "CCCCCOc1ccc(-c2cc(-c3ccc(C(=O)N[C@H]4C[C@@H](O)[C@@H](O)NC(=O)[C@@H]5[C@@H](O)[C@@H](C)CN5C(=O)[C@H]([C@H](O)CC(N)=O)NC(=O)[C@H]([C@H](O)[C@@H](O)c5ccc(O)c(OS(=O)(=O)O)c5)NC(=O)[C@@H]5C[C@@H](O)CN5C(=O)[C@H]([C@@H](C)O)NC4=O)cc3)no2)cc1", "note": "[MICAFUNGIN] (X1-[Orn(4R-OH,5R-OH)]T[Hyp][hTyr(3S-OH,4S-OH,3'-OSO3H)][Gln(3R-OH)][Pro(3S-OH,4S-Me)]; lactam 1-C)", "values": [{"measurement": "Activity", "setting": "[1]", "value": 1.11, "unit": "mg/dL"}, {"measurement": "Tmax", "setting": "[2]", "value": 4, "unit": "h"}, {"measurement": "concentration at 24 h", "setting": "[3]", "value": 1380, "unit": "ng/mL"}, {"measurement": "concentration at 3 h", "setting": "[4]", "value": 7170, "unit": "ng/mL"}, {"measurement": "concentration at 18 h", "setting": "[5]", "value": 80, "unit": "ng/mL"}, {"measurement": "concentration at 5 h", "setting": "[6]", "value": 5380, "unit": "ng/mL"}, {"measurement": "Cmax", "setting": "[7]", "value": 4930, "unit": "ng/mL"}, {"measurement": "half-life", "setting": "[8]", "value": 12.1, "unit": "h"}, {"measurement": "Ratio", "setting": "[9]", "value": 88.5}, {"measurement": "clearance", "setting": "[10]", "value": 21.8, "unit": "mL/min"}, {"measurement": "Kp at 18 h", "setting": "[11]", "value": 0.04}, {"measurement": "concentration at 5 h", "setting": "[12]", "value": 4810, "unit": "ng/mL"}, {"measurement": "Vd", "setting": "[13]", "value": 17.6, "unit": "L"}, {"measurement": "Kp at 24 h", "setting": "[14]", "value": 1.1}, {"measurement": "AUC(0-t) at 24 h", "setting": "[15]", "value": 208, "unit": "µg·h/mL"}, {"measurement": "concentration at 24 h", "setting": "[16]", "value": 1570, "unit": "ng/mL"}, {"measurement": "concentration at 24 h", "setting": "[17]", "value": 9990, "unit": "ng/mL"}, {"measurement": "Ratio", "setting": "[18]", "value": 923.1}, {"measurement": "concentration at 8 h", "setting": "[19]", "value": 4860, "unit": "ng/mL"}, {"measurement": "Ratio", "setting": "[20]", "value": 5077}, {"measurement": "Tmax", "setting": "[21]", "value": 24.2, "unit": "h"}, {"measurement": "Ratio", "setting": "[22]", "value": 3.2}, {"measurement": "concentration at 5 h", "setting": "[23]", "value": 690, "unit": "ng/mL"}, {"measurement": "Ratio", "setting": "[24]", "value": 13340}, {"measurement": "Kp at 5 h", "setting": "[25]", "value": 0.61}, {"measurement": "Kp at 8 h", "setting": "[26]", "value": 0.01}]}
